Experimental data pooled from the literature.
Lines come from different studies, so protocols differ.
AKR1B1: Aldo-keto reductase family 1 member B1 (AKR1B1, Homo sapiens, UniProt P15121)
LATS2: Serine/threonine-protein kinase LATS2 (LATS2, Homo sapiens, UniProt Q9NRM7)

| SMILES | target | observed | action | method | IC50 |
| --- | --- | --- | --- | --- | --- |
| COc1cc(/C=N/NC(=S)NN=Cc2cccs2)ccc1Oc1ccnc2cc(Cl)ccc12 | AKR1B1 | enzyme activity | inhibitor | absorbance | 19700 nM |
| CC1CNCCC1(O)c1ccc(-c2ccnc3[nH]cc(F)c23)cc1 (stereo not drawn) | LATS2 | enzyme activity | inhibitor | radiometric | 5.6 nM |
| COc1c(Cl)cccc1Nc1c(-c2ccncc2OC[C@@H]2COCCO2)[nH]c2c1C(=O)NCC2 | Tyrosine-protein kinase Lck, phosphorylated (LCK, Homo sapiens, UniProt P06239) | enzyme activity | inhibitor | TR-FRET | 1130 nM |
| CC(C)C[C@H](NP(=O)(O)O[C@@H]1O[C@@H](C)[C@H](O)[C@@H](O)[C@H]1O)C(=O)N[C@@H](Cc1c[nH]c2ccccc12)C(=O)O | Neprilysin (MME, Homo sapiens, UniProt P08473) | enzyme activity | inhibitor | – | 575 nM |
| COc1cc(CN(CCN)C(=O)c2cccs2)ccc1OCc1ccccc1 | Transient receptor potential cation channel subfamily M member 8 (TRPM8, Homo sapiens, UniProt Q7Z2W7) | ion current | inhibitor | patch clamp | 12 nM |
| COc1cc(/C=N/NC(=S)N/N=C/c2ccc(F)cc2)ccc1Oc1ccnc2cc(Cl)ccc12 | AKR1B1 | enzyme activity | inhibitor | absorbance | 19500 nM |
| Cc1cc(-c2ccnc3[nH]cc(F)c23)cc(F)c1[C@@]1(O)[C@H](C)CN(C2CCS(=O)(=O)CC2)C[C@@H]1C | LATS2 | target engagement in cells | – | BRET | 36 nM |
| COc1cc(/C=N/NC(=S)N/N=C/c2ccc(Cl)cc2)ccc1Oc1ccnc2cc(Cl)ccc12 | AKR1B1 | enzyme activity | inhibitor | absorbance | 14900 nM |
| Cc1cc(-c2ccnc3[nH]cc(F)c23)cc(F)c1[C@@]1(O)[C@H](C)CN(C(=O)CN)C[C@@H]1C | LATS2 | enzyme activity | inhibitor | radiometric | 2.6 nM |
| COc1cc(/C=N/NC(=S)NN=Cc2ccncc2)ccc1Oc1ccnc2cc(Cl)ccc12 | AKR1B1 | enzyme activity | inhibitor | absorbance | 9920 nM |
| OC1(c2ccc(-c3ccnc4[nH]cc(F)c34)cc2)CCNC1 (stereo not drawn) | LATS2 | enzyme activity | inhibitor | radiometric | 8.4 nM |
| Cc1cn([C@H]2C[C@H](OP(=O)(O)OC[C@H]3O[C@@H](n4cc(C)c(=O)[nH]c4=O)C[C@@H]3O)[C@@H](COP(=O)(O)OP(=O)(O)O)O2)c(=O)[nH]c1=O | dgt (Salmonella enterica, UniProt A0A5H6DAK1) | enzyme activity | inhibitor | – | 19700 nM |
| Clc1ccc(Nc2ccncc2)cc1Cl | Endonuclease 8-like 1 (NEIL1, Homo sapiens, UniProt Q96FI4) | enzyme activity | inhibitor | – | > 99000 nM |
| C[C@@H]1CNC[C@H](C)[C@@]1(O)c1ccc(-c2ccnc3[nH]cc(F)c23)cc1 | LATS2 | enzyme activity | inhibitor | radiometric | 8.7 nM |
| COc1cc(/C=N/NC(=S)N/N=C/c2ccc(N(C)C)cc2)ccc1Oc1ccnc2cc(Cl)ccc12 | AKR1B1 | enzyme activity | inhibitor | absorbance | 10400 nM |
